Measurements from ChEMBL document CHEMBL3758076, “Azaphilones from an Acid Mine Extremophile Strain of a Pleurostomophora sp” (J Nat Prod, 2015).
Active and inactive are the calls of the source. The rule behind the calls is not given here.

Experiments:
[1] = system: THP-1; experiment: Antiinflammatory activity in human THP1 cells assessed as suppression of LPS and TiO2-induced IL-33 production at 10 uM after 24 hrs by induced inflammasome assay; assay type: functional, cell-based
Procedure, shortened: (§1)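 THP-1 cells stimulated with bacterial LPS plus titanium dioxide (TiO2) to drive proinflammatory cytokine output and NLRP3 inflammasome assembly. Compounds were added to the induced cells, and IL-6, IL-33, TNF-α and IL-1β production was then measured.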

[2] = Cytotoxicity against human MOLT4 cells after 72 hrs by Alamar Blue viability assay; assay type: functional; conditions: MOLT-4, 72 h
[3] = system: CCRF-CEM; experiment: Cytotoxicity against human CCRF-CEM cells after 72 hrs by Alamar Blue viability assay; assay type: functional
[4] = system: THP-1; experiment: Antiinflammatory activity in human THP1 cells assessed as suppression of LPS and TiO2-induced IL-6 production at 10 uM after 24 hrs by induced inflammasome assay; assay type: functional, cell-based; procedure, shortened: as §1
[5] = (§2) Antiinflammatory activity in human THP1 cells assessed as suppression of LPS and TiO2-induced TNF-alpha production at 10 uM after 24 hrs by induced inflammasome assay; assay type: functional, THP-1; procedure, shortened: as §1
[6] = target: Stromelysin-1 (Homo sapiens, UniProt P08254); experiment: Inhibition of MMP-3 (unknown origin)
[7] = system: SR; experiment: Cytotoxicity against human SR cells after 96 hrs by Hoechst-staining based nuclei image analysis; assay type: functional
[8] = system: Y79; experiment: Cytotoxicity against human Y79 cells after 96 hrs by Hoechst-staining based nuclei image analysis; assay type: functional, cell-based; conditions: Y79, 96 h
[9] = (§3) Cytotoxicity against human RPMI8226 cells after 96 hrs by Hoechst-staining based nuclei image analysis; assay type: functional; conditions: RPMI-8226, 96 h
[10] = target: T1, Caspase-1 (Homo sapiens, UniProt P29466); experiment: Inhibition of caspase-1 (unknown origin)
T1 sequence (P29466 whole entry): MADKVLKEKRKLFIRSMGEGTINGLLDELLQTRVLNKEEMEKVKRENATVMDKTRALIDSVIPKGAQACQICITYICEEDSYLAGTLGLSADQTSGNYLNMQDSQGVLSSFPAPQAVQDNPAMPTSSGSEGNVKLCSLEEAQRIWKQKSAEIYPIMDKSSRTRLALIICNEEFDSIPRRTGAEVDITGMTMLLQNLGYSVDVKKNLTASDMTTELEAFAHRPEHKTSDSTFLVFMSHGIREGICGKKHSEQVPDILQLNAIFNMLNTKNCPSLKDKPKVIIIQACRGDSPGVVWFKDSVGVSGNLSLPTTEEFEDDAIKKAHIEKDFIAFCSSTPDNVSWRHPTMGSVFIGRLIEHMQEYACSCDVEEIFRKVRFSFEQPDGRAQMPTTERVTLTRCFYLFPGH

[11] = system: SR; experiment: Cytotoxicity against human SR cells after 72 hrs by Alamar Blue viability assay; assay type: functional
[12] = system: CCRF-CEM; experiment: Cytotoxicity against human CCRF-CEM cells after 96 hrs by Hoechst-staining based nuclei image analysis; assay type: functional
[13] = Cytotoxicity against human LOXIMVI cells after 72 hrs by Alamar Blue viability assay; assay type: functional; conditions: LOX IMVI
[14] = Cytotoxicity against human RPMI8226 cells after 72 hrs by Alamar Blue viability assay; assay type: functional; conditions: RPMI-8226, 72 h
[15] = (§4) Antiinflammatory activity in human THP1 cells assessed as suppression of LPS and TiO2-induced IL-1beta production at 10 uM after 24 hrs by induced inflammasome assay; assay type: functional, THP-1; procedure, shortened: as §1
[16] = (§5) Cytotoxicity against human MOLT4 cells after 96 hrs by Hoechst-staining based nuclei image analysis; assay type: functional; conditions: MOLT-4, 96 h
[17] = system: Y79; experiment: Cytotoxicity against human Y79 cells after 72 hrs by Alamar Blue viability assay; assay type: functional, cell-based; conditions: Y79, 72 h
[18] = system: RPMI-8226; experiment: Cytotoxicity against human RPMI8226 cells at 1 to 10 uM after 72 hrs by Alamar Blue viability assay; assay type: functional, cell-based
[19] = system: MOLT-4; experiment: Cytotoxicity against human MOLT4 cells at 1 to 10 uM after 72 hrs by Alamar Blue viability assay; assay type: functional, cell-based
[20] = system: LOX IMVI; experiment: Cytotoxicity against human LOXIMVI cells after 96 hrs by Hoechst-staining based nuclei image analysis; assay type: functional
[21] = system: RPMI-8226; experiment: as §3; assay type: functional
[22] = system: LOX IMVI; experiment: Cytotoxicity against human LOXIMVI cells at 1 to 10 uM after 72 hrs by Alamar Blue viability assay; assay type: functional, cell-based
[23] = system: MOLT-4; experiment: as §5; assay type: functional
[24] = system: CCRF-CEM; experiment: Cytotoxicity against human CCRF-CEM cells at 1 to 10 uM after 72 hrs by Alamar Blue viability assay; assay type: functional, cell-based
[25] = system: SR; experiment: Cytotoxicity against human SR cells at 1 to 10 uM after 72 hrs by Alamar Blue viability assay; assay type: functional, cell-based
[26] = system: THP-1; experiment: Antiinflammatory activity in human THP1 cells assessed as suppression of LPS and TiO2-induced IL-1beta production at 100 uM after 24 hrs by induced inflammasome assay; assay type: functional, cell-based; procedure, shortened: as §1
[27] = system: THP-1; experiment: Antiinflammatory activity against human THP1 cells assessed as suppression of LPS and TiO2-induced IL-6 production at 100 uM after 24 hrs by induced inflammasome assay; assay type: functional, cell-based; procedure, shortened: as §1
[28] = system: THP-1; experiment: as §2; assay type: functional; procedure, shortened: as §1
[29] = system: THP-1; experiment: Antiinflammatory activity against human THP1 cells assessed as suppression of LPS and TiO2-induced IL-33 production at 100 uM after 24 hrs by induced inflammasome assay; assay type: functional, cell-based; procedure, shortened: as §1
[30] = system: THP-1; experiment: as §4; assay type: functional; procedure, shortened: as §1
[31] = system: THP-1; experiment: Antiinflammatory activity against human THP1 cells assessed as suppression of LPS and TiO2-induced TNF-alpha production at 100 uM after 24 hrs by induced inflammasome assay; assay type: functional, cell-based; procedure, shortened: as §1

Sequence of Stromelysin-1 (P08254 whole entry): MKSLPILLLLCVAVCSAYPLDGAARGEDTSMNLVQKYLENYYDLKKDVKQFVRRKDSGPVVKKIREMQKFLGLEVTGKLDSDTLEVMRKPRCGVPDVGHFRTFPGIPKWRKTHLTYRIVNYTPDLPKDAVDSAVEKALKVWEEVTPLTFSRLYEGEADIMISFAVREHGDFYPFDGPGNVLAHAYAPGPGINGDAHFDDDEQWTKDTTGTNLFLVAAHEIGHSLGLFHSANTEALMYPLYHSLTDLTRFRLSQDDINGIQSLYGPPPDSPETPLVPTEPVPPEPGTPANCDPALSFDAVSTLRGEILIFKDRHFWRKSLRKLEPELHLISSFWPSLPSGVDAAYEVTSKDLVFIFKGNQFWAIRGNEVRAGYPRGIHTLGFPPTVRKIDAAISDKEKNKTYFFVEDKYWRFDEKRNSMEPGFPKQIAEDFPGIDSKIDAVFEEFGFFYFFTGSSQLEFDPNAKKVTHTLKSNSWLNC

Question: Which results are given for CCCCCCCCCC(=O)[C@@]12O[C@@]13C1=COC(C[C@H](C)O)=CC1=CC(=O)[C@]3(C)OC2=O?
Answer: Activity [1]: Active; GI50 [2]: 10 µM; GI90 [3]: 10 µM; Activity [4]: Active; Activity [5]: 95%; IC50 [6]: 15 µM; GI50 [7]: 10 µM; IC50 [8]: 1.1 µM; GI50 [9]: 10 µM; IC50 [10]: 25 µM; GI50 [11]: 10 µM; GI90 [12]: 10 µM; GI50 [13]: 10 µM; GI50 [14]: 10 µM; Activity [15]: 95%; GI50 [16]: 10 µM; IC50 [17]: 1.1 µM

Question: For CCCCCCCCCC(=O)C[C@@H]1C2=COC(C[C@H](C)O)=CC2=CC(=O)[C@]1(C)O, which Activity [18] is on record?
Answer: inactive

Question: What about the Activity [19] of the same compound?
Answer: inactive

Question: And the Activity [20]?
Answer: inactive

Question: And the Activity [7]?
Answer: inactive

Question: What about the Activity [21] of the same compound?
Answer: inactive

Question: What about the Activity [22] of the same compound?
Answer: inactive

Question: And the Activity [23]?
Answer: inactive

Question: And the Activity [24]?
Answer: inactive

Question: And the Activity [25]?
Answer: inactive

Question: Which results are given for CCCCCCCCCC(=O)[C@@H]1C(=O)O[C@@]2(C)C(=O)C=C3C=C(C[C@H](C)O)OC=C3[C@@H]12?
Answer: Activity [1]: inactive; Activity [26]: Active; Activity [18]: inactive; Activity [27]: Active; Activity [19]: inactive; Activity [4]: inactive; Activity [28]: inactive; IC50 [6]: 130 µM; Activity [20]: inactive; Activity [7]: inactive; Activity [29]: Active; Activity [21]: inactive; IC50 [10]: 150 µM; Activity [22]: inactive; Activity [30]: inactive; Activity [23]: inactive; Activity [24]: inactive; Activity [31]: Active; Activity [25]: inactive

Question: With CCCCCCCCCC(=O)C1=C2C=C3C=C(C[C@H](C)O)N(CCO)C=C3C(=O)[C@]2(C)OC1=O as the compound, how does the IC50 [6] read?
Answer: 45 µM

Question: And the IC50 [10]?
Answer: 50 µM
